These results are taken from publication PMC9398179 (Molecular Cancer Therapeutics, 2021).

For one data set, the system named is TGCT patients. Particulars: across all trials of pexidartinib in TGCT; cited from earlier work.
A short description of data set [1]: Plasma protein binding, human plasma. The format is in vitro ADME.
Another data set relates to M-NFS-60 cells. In words: M-NFS-60 cell proliferation assay. The format is cell-based, mouse. Particulars: 1,000 ng/mL versus 10 ng/mL CSF1.
Data set [2] has as its system CSF1-stimulated cFOS expression in mouse spleens. The data set can be described thus: Mouse PK/PD model, six daily oral doses. Format: in vivo.
Another data set has as its system CD68+ macrophages. In words: CD68+ macrophages in rat tissues. Particulars: 15 mg/kg/day orally, 14 days. Format: in vivo, Sprague-Dawley rats. Summed up:
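Male Sprague-Dawley rats dosed orally for 14 days with 0.4% HPMC vehicle or test compound 15 mg/kg daily (5 per group). FFPE organ tissues stained for CD68 with DAPI counterstain. Five nonoverlapping fields imaged at 20× per tissue. Total cell counts and CD68⁺ cell density (cells/mm²) determined.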

Data set [3] deals with cytochrome P450 (CYP) isoforms. The data set can be described thus: Cytochrome P450 inhibition, all isoforms studied. Format: in vitro ADME.
The subject of data set [4] is cytochrome P450 (CYP) isoforms (all isoforms studied). In words: Cytochrome P450 inhibition, all isoforms studied. The format is in vitro ADME.
The nature of data set [5]: Mouse pharmacokinetics at steady state. The format is in vivo, DBA/1 mice. Particulars: female, DBA/1, mouse, plasma, po, 3 mg/kg.
Data set [6] relates to tenosynovial giant cell tumor (TGCT). The data set can be described thus: Phase I/II study DCC-3014-01-001. Format: in vivo, human.
Data set [7] is described as follows: Crossover pharmacokinetic study in rats. Format: in vivo, Sprague-Dawley rats. Summed up: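 Crossover design in 3 fasted male Sprague-Dawley rats. Single IV dose of 1 mg/kg in 20% Captisol / 25 mmol/L pH 2 phosphate buffer, or oral 10 mg/kg in 0.4% HPMC. Plasma sampled at 0, 0.083 (IV only), 0.25, 0.5, 1, 2, 4, 6, 8, 12 and 24 h and analysed by LC/MS.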
Data set [8] has as its system human osteoclast precursors. In words: Osteoclast differentiation assay. Format: cell-based. Particulars: 240 h, read-out: IC50, osteoclast differentiation. In a few lines: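 Human osteoclast precursors thawed into complete medium with 66 ng/mL RANKL and 33 ng/mL human CSF1. Plated at 2,500 cells/well onto serially diluted test compound in triplicate (0.1% DMSO final). Cultured 10 days at 37°C. Differentiation read as tartrate-resistant acid phosphatase activity in supernatant, absorbance at 550 nm.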

The subject of data set [9] is CSF1R signaling (phospho-ERK) in monocytes in human whole blood. In words: Whole blood phospho-ERK flow cytometry assay. Format: cell-based. Particulars: Monocyte, read-out: adjusted free IC50. Summed up: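 Whole blood from a healthy donor (K2EDTA) incubated with test compound in 100 µL aliquots for 4 h at 37°C, then stimulated with CSF1 10 ng/mL for 5 min. RBCs lysed and cells fixed, permeabilized on ice, and stained with anti-CD14-PE and anti-phospho-ERK1/2. Median phospho-ERK fluorescence measured in CD14⁺ cells, from 50,000 events in the WBC gate.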
(Flow cytometry measures light scatter and fluorescence of single cells or particles in a stream.)

Data set [10] relates to PC3 prostate cancer peritibial implant xenograft. The data set can be described thus: PC3 peritibial implant bone invasion xenograft model. Particulars: 10 mg/kg once or twice daily, oral. Format: in vivo, nude mice. In a few lines: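 Male athymic nude mice acclimated 7 days, then implanted with 1×10^6 PC3 cells in serum-free MEM between tibia and fibula of the right leg. Randomized by body weight. Oral dosing began 6 h post-implant, days 1–32: 0.4% HPMC vehicle or test compound 10 mg/kg once or twice daily, n = 20 per group. Tumor burden = (length × width²)/2 from calipers, measured 2–3 times weekly.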

For the next data set, the system named is MC38 colorectal cancer. In words: MC38 syngeneic colorectal cancer model. The format is in vivo, C57BL/6 mice. In a few lines:
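Female C57BL/6 mice implanted s.c. in the lower right flank with 1×10^6 MC38 cells in PBS. Randomized at mean tumor 104 mm³ and dosed days 12–39: test compound 10 mg/kg oral daily (0.4% HPMC vehicle) plus isotype or anti-PD1 10 mg/kg i.p. twice weekly, n = 15. Five per group taken day 32, 2 h post-dose; fresh tumors analysed by flow cytometry (macrophages CD45/CD11b/F4/80).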

The target in another data set is hERG channel (Homo sapiens, UniProt Q12809). In words: Predictor hERG fluorescence polarization binding assay.
hERG channel, sequence (Q12809 whole entry): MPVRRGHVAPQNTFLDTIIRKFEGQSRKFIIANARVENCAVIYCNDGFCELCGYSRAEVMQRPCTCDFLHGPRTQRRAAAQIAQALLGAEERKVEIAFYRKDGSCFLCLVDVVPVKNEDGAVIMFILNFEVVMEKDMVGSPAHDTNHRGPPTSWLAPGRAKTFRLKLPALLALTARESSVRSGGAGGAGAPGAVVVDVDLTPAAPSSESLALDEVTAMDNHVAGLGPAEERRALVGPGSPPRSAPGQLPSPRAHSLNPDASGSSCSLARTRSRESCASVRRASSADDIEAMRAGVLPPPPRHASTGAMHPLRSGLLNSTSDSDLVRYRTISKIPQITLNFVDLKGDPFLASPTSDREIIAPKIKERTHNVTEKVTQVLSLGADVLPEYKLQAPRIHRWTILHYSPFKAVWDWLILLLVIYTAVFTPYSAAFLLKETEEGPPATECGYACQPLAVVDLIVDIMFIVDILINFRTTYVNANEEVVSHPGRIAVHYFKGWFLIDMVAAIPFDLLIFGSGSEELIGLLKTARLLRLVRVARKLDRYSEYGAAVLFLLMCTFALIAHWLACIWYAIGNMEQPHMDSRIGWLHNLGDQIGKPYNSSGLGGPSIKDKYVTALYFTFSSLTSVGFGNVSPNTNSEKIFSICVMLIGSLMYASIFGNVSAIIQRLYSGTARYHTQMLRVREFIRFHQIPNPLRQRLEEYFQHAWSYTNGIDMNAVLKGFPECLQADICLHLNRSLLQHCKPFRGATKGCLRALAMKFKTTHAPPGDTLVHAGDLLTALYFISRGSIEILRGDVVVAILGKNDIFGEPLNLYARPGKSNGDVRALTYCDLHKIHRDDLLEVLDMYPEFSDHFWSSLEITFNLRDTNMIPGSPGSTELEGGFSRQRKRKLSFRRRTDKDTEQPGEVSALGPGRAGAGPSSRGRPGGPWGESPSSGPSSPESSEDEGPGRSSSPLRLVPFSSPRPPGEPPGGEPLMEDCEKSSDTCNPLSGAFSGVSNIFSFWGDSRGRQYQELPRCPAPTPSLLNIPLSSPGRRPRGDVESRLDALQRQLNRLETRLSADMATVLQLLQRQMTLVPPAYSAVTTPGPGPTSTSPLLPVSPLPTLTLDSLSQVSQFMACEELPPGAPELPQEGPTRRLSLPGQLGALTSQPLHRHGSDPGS
A further data set has as its target MDR1 drug transporter (Homo sapiens, UniProt P08183). The data set can be described thus: MDR1 transporter inhibition. Format: in vitro ADME.
Data set [11] can be described thus: Plasma protein binding, mouse plasma. Format: in vitro ADME.
Data set [12] in a line: Crossover pharmacokinetic study in dogs. Format: in vivo, Beagle dogs. Summed up: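 Crossover design in 3 fasted male Beagle dogs. Single IV dose of 1 mg/kg in 20% Captisol / 25 mmol/L pH 2 phosphate buffer, or oral 3, 10 or 30 mg/kg in 0.4% HPMC. Plasma sampled at 0, 0.083 (IV only), 0.25, 0.5, 1, 2, 4, 6, 8, 12 and 24 h. Quantified by LC/MS.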
A short description of data set [13]: Mouse pharmacokinetics after a single oral dose. Format: in vivo, DBA/1 mice. Particulars: 3.75 mg/kg single oral dose.
Where [14] appears, read: 3 TGCT patients, cycle 2 day 1, trough and 4 hours after dose.
[15] abbreviates: male, Sprague-Dawley, rat, plasma, intravenous, 1 mg/kg.
Where [16] appears, read: male, beagle, dog, plasma, intravenous, 1 mg/kg.

Each structure is given as a SMILES string. Where “and” joins values, the source holds several entries; their conditions need not be identical. Equal entries are not always repeated. Where only a bound is given, the exact number is not on record here.

MDR1 drug transporter, sequence (P08183 whole entry): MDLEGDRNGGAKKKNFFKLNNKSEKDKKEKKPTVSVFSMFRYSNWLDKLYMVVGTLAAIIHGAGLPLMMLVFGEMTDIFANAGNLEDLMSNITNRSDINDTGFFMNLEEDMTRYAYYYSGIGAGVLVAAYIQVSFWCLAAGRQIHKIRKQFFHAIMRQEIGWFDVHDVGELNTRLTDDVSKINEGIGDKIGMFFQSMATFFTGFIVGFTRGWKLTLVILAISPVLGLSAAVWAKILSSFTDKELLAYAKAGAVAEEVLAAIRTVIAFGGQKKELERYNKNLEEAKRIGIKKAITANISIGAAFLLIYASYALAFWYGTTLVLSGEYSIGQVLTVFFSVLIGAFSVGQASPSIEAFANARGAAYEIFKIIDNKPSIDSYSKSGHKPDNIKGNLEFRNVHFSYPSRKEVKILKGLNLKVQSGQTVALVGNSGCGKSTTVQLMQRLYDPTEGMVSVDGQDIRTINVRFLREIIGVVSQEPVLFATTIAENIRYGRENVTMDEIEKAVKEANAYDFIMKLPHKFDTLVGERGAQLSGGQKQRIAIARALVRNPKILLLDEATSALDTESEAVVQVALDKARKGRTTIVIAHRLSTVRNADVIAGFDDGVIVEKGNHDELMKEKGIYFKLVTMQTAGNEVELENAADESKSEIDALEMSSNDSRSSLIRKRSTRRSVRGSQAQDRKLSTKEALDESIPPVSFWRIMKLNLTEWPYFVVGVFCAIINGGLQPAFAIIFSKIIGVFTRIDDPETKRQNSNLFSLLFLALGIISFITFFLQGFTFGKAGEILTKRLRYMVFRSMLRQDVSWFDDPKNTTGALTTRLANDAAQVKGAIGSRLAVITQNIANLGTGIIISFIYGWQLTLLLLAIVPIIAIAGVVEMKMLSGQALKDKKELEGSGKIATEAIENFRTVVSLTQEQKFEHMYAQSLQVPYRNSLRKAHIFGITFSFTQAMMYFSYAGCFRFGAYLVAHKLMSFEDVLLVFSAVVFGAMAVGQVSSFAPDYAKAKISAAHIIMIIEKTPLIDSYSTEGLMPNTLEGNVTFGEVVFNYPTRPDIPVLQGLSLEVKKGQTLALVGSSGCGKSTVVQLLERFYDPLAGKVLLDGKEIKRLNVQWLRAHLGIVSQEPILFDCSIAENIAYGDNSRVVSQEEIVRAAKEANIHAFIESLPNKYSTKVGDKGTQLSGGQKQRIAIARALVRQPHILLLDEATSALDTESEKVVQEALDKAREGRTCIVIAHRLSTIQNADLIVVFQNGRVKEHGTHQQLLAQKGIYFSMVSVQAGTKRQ

As to `FC(F)(F)c1ccc(CNc2ccc(Cc3c[nH]c4ncc(Cl)cc34)cn2)cn1` [Pexidartinib, pexidartinib], the “serious hepatic adverse events assessed as probably drug-related” value in the data set on TGCT patients is given as “five”. Moreover, the plasma protein binding in [1] (method and source not stated) is given as above 99 % bound. Also, the “loss of potency at high CSF1 ligand concentration” value in the data set with M-NFS-60 cells amounted to 3.8 fold.
One may read the EC50 as the concentration that produces a half-maximal response. Broadly, the IC50 is the concentration needed to halve the response being measured. As a reminder, the AUC(0-t) is the area under the concentration-time curve up to a stated or last time point. One may read the Vd as the apparent volume that relates the amount in the body to the concentration in plasma or blood. A high value points to wide distribution into tissue. The clearance is the volume of plasma or blood freed of the substance per unit of time. Lower therefore signals inefficient removal. The term half-life denotes the time in which the quantity being followed falls by half. Low readings indicate fast loss, high ones slow loss. Take `Cc1nc(-c2cnc(NC(C)C)n(C)c2=O)ccc1Oc1ccnc(-c2cnn(C)c2)c1` [Vimseltinib, vimseltinib]: the “inhibition of cFOS expression” value in data set [2] (3 mg/kg, six daily doses, at 24 and 48 hours) is given as “approximately 50%”; in [2] (3 mg/kg, six daily doses, for 12 hours), at least 90%; in data set [2] (six daily oral doses of 1, 3, and 10 mg/kg), “significantly inhibited cFOS expression”. Further, the 50% effective concentration (EC50) in data set [2] (Mus musculus, po, read-out: free EC50) is 0.012 µg/mL and 28 nM; on hERG channel, above 25 µM. In [2] (all animals in the steady-state study), the EC80 is given as 1,700 ng/mL. In addition, the “decrease in liver CD68+ macrophages” value in the data set on CD68+ macrophages (P < 0.0001) was 68%. In addition, the “decrease in colon CD68+ macrophages” value with CD68+ macrophages (P = 0.17) is given as 47%. In [3], the “time-dependent or metabolism-dependent inhibition of any CYP isoform” value was “no time-dependent or metabolism-dependent inhibition of any CYP isoform”. The half-maximal inhibitory concentration (IC50) in data set [4] is above 75 µM; in data set [8] it was 0.0093 µM; in data set [9] it was around 0.014 µM; on MDR1 drug transporter, 4.35 µM. This compound also came in with an AUC(0-t) in data set [5] of 49300 ng·h/mL. The average plasma concentration result in data set [6] (setting [14]) was “approximately 500 ng/mL”. Also, the “average plasma concentration (total drug)” value in [6] (setting [14]) is on record as ~ 1,200 nmol/L. The “plasma CSF1 and IL34 levels” value in [6] (3 patients with TGCT, cycle 2 day 1, 30 mg once a day for 5 days then 30 mg twice weekly) is “increases in CSF1 and IL34 levels”. Further, the “change in tumor size (RECIST v1.1, MRI)” value in data set [6] (patient 2, right hip TGCT, after two cycles) was −25%. The figures for the Vd in data set [7] (setting [15]) and in data set [12] (setting [16]) were 0.69 L/kg and 1.33 L/kg, respectively. Moreover, the figures for the clearance in data set [7] (setting [15]) and in [12] (setting [16]) were 0.5 mL/min/kg and 2.5 mL/min/kg, respectively. The half-life was 14.2 h in data set [7] (setting [15]) and 6.8 h in data set [12] (setting [16]). In addition, the oral bioavailability in data set [7] (rats, 10 mg/kg oral versus 1 mg/kg IV) is 76 % F; in data set [12] (dogs, simple vehicle), ~ 30 % F. The “bound to proteins in plasma” value in data set [1] (human plasma, in vitro ultracentrifugation assay) was “approximately 96.5%”. Also, the primary tumor growth entry in data set [10] was “not affected”. Moreover, the “bone degradation (CT score 0–4)” value in data set [10] (to day 32, n = 20/cohort) is “statistically significant protection from bone degradation”. Besides, in the data set on MC38 colorectal cancer (after 3 weeks of dosing, flow cytometry), the “reduction of TAMs in the primary tumor” value was above 6 fold. Moreover, in the data set on MC38 colorectal cancer (day 32, vimseltinib 10 mg/kg orally every day, anti-PD1 10 mg/kg i.p. twice a week), the “tumor growth inhibition (%TGI)” value is given as 52%. For the same compound, at hERG channel (in vitro binding assay), the “EC20, hERG binding” value is 19.4 µM. Also, the bound in plasma entry in data set [11] is on record as “approximately 97.2%”. The “AUC0–24” value in data set [13] is recorded as 28,987 ng*hour/mL.
